# In the library only some 2.3% were active in any assay of this set; here they are far more common.
# Ecoli WT expand – growth inhibitors of wild-type E. coli, primary screen, strain BW25113, expanded library, OD600. OD600 absorbance. growth inhibition, % at 100 µM. AID 710, 2007. 98,000 tested, 0.15% active;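 active = growth inhibition above about 50% at one test dose, limit read from the data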;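 note: growth measured after 20 h incubation at 37 °C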
# tolC growth inh – growth inhibitors of E. coli tolC mutant, primary screen, strain BW25113 ΔtolC::kan, 384-well; OD615; growth inhibition, % at 10 µM (by protocol); 65,000 tested, 2.2% active;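 active = growth inhibition at or above a cutoff equal to the mean over every tested compound plus 3 SD, cut at about 60% in these data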;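 note: growth measured after 20 h incubation at 37 °C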
#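 Test system: tolC-deleted E. coli BW25113; medium: LB with kanamycin 50 µg/mL; compound: single-point testing at 10 µM; incubation: 20 h compound exposure of bacteria at 37 °C; signal: OD at 615 nm; evaluation: growth inhibition in percent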
# PTK2B oligo ant – antagonists of Pyk2 self-association, primary screen, Q293 cells, FERM NanoBiT luminescence, HTS | Protein-tyrosine kinase 2-beta (Homo sapiens), Q14289 | 99,000 tested, 0.83% active | hits give low values | z-score (the deposit names both 25 µM and 10 µM);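 active = Z-score of -3 or lower, scaled per plate to the spread of control and sample wells; inactive = z-score above -3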;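 note: negative z-score means lost luminescence so less FERM oligomerization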
# Target sequence (Q14289 whole entry, looked up): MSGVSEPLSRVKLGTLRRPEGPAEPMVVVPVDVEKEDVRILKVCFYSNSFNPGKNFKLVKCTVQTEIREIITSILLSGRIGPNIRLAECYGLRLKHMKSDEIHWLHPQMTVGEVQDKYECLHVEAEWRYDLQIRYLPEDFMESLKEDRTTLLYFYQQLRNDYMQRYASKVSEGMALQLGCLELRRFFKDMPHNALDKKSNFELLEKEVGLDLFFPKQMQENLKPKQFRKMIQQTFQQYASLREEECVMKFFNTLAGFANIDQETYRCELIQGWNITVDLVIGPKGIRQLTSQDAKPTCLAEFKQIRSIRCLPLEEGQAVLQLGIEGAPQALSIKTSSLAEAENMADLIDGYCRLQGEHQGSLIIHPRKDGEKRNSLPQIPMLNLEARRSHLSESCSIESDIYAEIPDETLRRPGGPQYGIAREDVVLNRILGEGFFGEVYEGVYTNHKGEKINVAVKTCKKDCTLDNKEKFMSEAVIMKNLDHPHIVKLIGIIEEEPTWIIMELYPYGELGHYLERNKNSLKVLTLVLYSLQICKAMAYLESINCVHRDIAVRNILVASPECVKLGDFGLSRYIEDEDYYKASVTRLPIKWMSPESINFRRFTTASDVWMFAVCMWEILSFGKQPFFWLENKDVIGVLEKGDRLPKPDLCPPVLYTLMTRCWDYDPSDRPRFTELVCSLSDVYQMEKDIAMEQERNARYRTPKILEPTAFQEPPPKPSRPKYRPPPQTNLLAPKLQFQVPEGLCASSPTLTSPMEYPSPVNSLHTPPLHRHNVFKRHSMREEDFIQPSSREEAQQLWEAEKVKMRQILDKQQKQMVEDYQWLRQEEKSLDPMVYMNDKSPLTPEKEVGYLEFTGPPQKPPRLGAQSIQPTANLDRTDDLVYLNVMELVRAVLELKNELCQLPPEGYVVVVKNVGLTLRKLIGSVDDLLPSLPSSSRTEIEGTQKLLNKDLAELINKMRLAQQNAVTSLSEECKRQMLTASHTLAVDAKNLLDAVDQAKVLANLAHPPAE
# Mac1 fbg inh – inhibitors of CD11b/CD18 adhesion to fibrinogen, primary screen, K562 cells, luminescence; AID 1497, 2009; ATPlite luminescence; Mn2+ added to activate the integrin; inhibition, % at 10 µM; Integrin beta-2 (Homo sapiens) + Integrin alpha-M (Homo sapiens), P05107+P11215; 93,000 tested, 0.54% active;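 active = primary inhibition of 50% or more at 10 µM, then 40% or more on retest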
# Mac1 fbg enh – enhancers of CD11b/CD18 adhesion to fibrinogen, primary screen, K562 cells, luminescence; activation, % at 10 µM; AID 1499, 2009; ATPlite luminescence; 93,000 tested, 0.07% active; Integrin beta-2 (Homo sapiens) + Integrin alpha-M (Homo sapiens), P05107+P11215;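 active = 10 µM primary screen giving 50% or more activity, confirmed by 40% or more on retest at that dose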
# Starred values were filed as active, the others as inactive; . = no result shown.
SMILES,Ecoli WT expand,tolC growth inh,PTK2B oligo ant,Mac1 fbg inh,Mac1 fbg enh
Cc1cc(C)n(C(C[N+](=O)[O-])c2ccc(Cl)cc2)n1 (stereo unspecified),100*,.,-0.07,16,-6
C=CCc1c(C)c(C#N)c2nc3ccccc3n2c1N1CCN(C)CC1,.,7,.,.,.
N=c1cc(C2(O)CCCCC2)n2c(nc3ccccc32)s1,6,-2,0.07,59*,-4
COc1ccc2c(=O)c3c(=O)n(Cc4ccco4)c(-c4ccco4)nc3oc2c1,-11,.,-0.69,3,-2
Cc1ccc2nc(NC(=O)CN(C)S(=O)(=O)c3ccc(Br)s3)sc2c1,-10,81*,-0.65,21,-4
COc1ccc(O)c(C(=O)c2cnc3onc(C)c3c2)c1,2,-13,-2.2,3,-6
CCOc1cc(-c2cc(-c3ccccc3)nc(N)c2C#N)ccc1O,-12,.,-3.4*,-9,-3
Clc1ccc(-c2cc(COc3ccc4ccccc4c3)no2)cc1,-7,.,0.73,.,.
CCOc1cc(/C=C2/SC(=Nc3ccccc3)N(Cc3cccnc3)C2=O)ccc1OCC#N,-4,.,-3.6*,-2,1
Oc1ccccc1-c1cc(-c2cccc(F)c2)n[nH]1,24,100*,-0.97,2,0
CC(/C=N\NC(=O)Cn1c(C)nc2ccccc21)=C\c1ccccc1,-1,.,0.57,.,.
CCC1CCCCN1S(=O)(=O)c1ccc2c(c1)CCN2C(=O)C1CCC1 (stereo unspecified),-6,84*,-1.6,.,.
Cc1ccc(C)c(N2CCN(CC3CC=CCC3)CC2)c1 (stereo unspecified),6,.,1.5,-17,-2
O=c1c(C(c2ccccc2)c2c(O)sc3ccccc3c2=O)c(O)sc2ccccc12,-11,.,0.34,92*,-6
CCCOC(=S)Nc1ccccc1,13,.,0.39,1,1
O=C(COc1ccccc1)Nc1cccc(-c2nc3cc4ccccc4cc3[nH]2)c1,-11,.,-2.6,6,-5
Cc1cc(C)cc(NC(=O)Nc2ccc3c(c2)N(C)C(=O)CS3)c1,-13,.,.,-4,-2
O=c1cc(O)c2c(=O)n3c4c(cccc4c2o1)CCC3,.,96*,.,.,.
CCN(CC)c1ccc(NC(=O)OC)cc1,2,.,-0.63,6,-3
c1ccc(N(c2ccccc2)c2nc(N3CCCC3)nc(-n3ccnc3)n2)cc1,5,6,-1.3,-4,-4
CCN(CC)c1ccc(/C=C(/C#N)c2nc3ccccc3[nH]2)c(OC(C)C)c1,-28,.,-3.4*,.,.
O=C1CC(SC(=Nc2ccccc2)Nc2ccccc2)C(=O)N1c1cccc2ccccc12 (stereo unspecified),0,.,-3*,.,.
O=C(Nc1cccc(O)c1)c1cc(-c2ccco2)on1,-2,.,-0.1,9,0
CC(C)(C)c1cc(NC(=O)c2cc(F)c(F)c(F)c2F)no1,0,-15,-0.41,-8,2
COc1ccc(Cc2nc(-c3ccc(Cl)cc3)no2)cc1,4,50,1.3,25,-3
SMILES,Ecoli WT expand,tolC growth inh,PTK2B oligo ant,Mac1 fbg inh,Mac1 fbg enh
COc1ccccc1-c1cc(C(=O)NCc2ccc(Cl)cc2)no1,-3,-4,-0.25,.,.
c1ccc(N2CCN(c3ncnc4c3oc3ccccc34)CC2)cc1,-15,94*,0.73,41,-3
O=C(O)c1cnc(-c2ccccc2)nc1Sc1ccccc1,-2,.,0.12,.,.
Oc1ccc(Cl)cc1-c1cc(-c2ccccc2Cl)[nH]n1,.,.,-1.1,.,.
Cc1ccc(/C=C/C(=O)c2ccc(C)cc2)cc1,.,.,-0.93,.,.
COc1ccc(-c2nnc3n2N=C(c2ccccc2)CS3)cc1OC,.,9,.,-3,0
CCCNC(=O)NC(=O)CSc1nc2cc(C(=O)OC)ccc2c(=O)n1-c1ccccc1,4,.,-3.1*,-6,2
COc1ccc(C(c2c(C)[nH]n(-c3ccccc3)c2=O)c2c(C)[nH]n(-c3ccccc3)c2=O)cc1OC,.,.,.,52*,-4
COc1ccc(NC(=O)N(C2CCCCC2)C(C)c2ccco2)c(OC)c1 (stereo unspecified),-17,69*,-0.26,5,-5
CCCCCCCC(=O)N/N=C/c1ccc([N+](=O)[O-])o1,.,.,.,-8,9
Nc1nc(CSc2nnnn2-c2ccccc2)nc(N2CCCc3ccccc32)n1,-3,48,-4*,.,.
CC1=C(C(=O)OC(C)C)C(c2c[nH]c3ccccc23)n2ncnc2N1 (stereo unspecified),-4,99*,.,4,-9
Cc1oc(-c2ccc(Cl)cc2)nc1CN1CCCC(C(=O)N2CCc3ccccc32)C1 (stereo unspecified),.,11,.,.,.
CSc1ccc(S(=O)(=O)Nc2ccc(N3CCOCC3)c(Cl)c2)cc1,-4,100*,-1.6,0,-1
CC1=CC(C)(C)N(S(=O)(=O)c2ccc(C)cc2)c2ccccc21,-10,.,-0.82,52*,-5
CCCCNC(=O)COC(=O)c1ccc(NS(=O)(=O)c2ccc3c(c2)OCCO3)cc1,2,.,0.2,14,0
CC(=O)Nc1nnc(-c2ccc3c(c2)CCCC3)o1,4,2,.,0,-1
CCOc1ccc(S(=O)(=O)NCc2ccc(F)cc2)c2cccnc12,10,3,-0.55,.,.
Cc1ccc(Nc2ccc(S(=O)(=O)N3CCOCC3)cc2[N+](=O)[O-])cc1C,.,.,.,36,-5
O=C(COC(=O)C1CC1)NCc1ccccc1Cl,2,.,0.51,-3,-2
Cc1cc(OCC(=O)Nc2ccncc2)cc(C)c1Br,11,.,1.1,84*,-9
Oc1ccc(CN2CCc3ccccc3C2)c2cccnc12,62*,.,-0.36,12,-4
CCOc1ccc(-c2nnc(NC(=O)c3ccc(OCC(C)C)c(OC)c3)o2)cc1,9,100*,-0.14,.,.
O=C(Nc1ccccc1)N1CCCC(c2nc(-c3ccc(F)cc3)no2)C1 (stereo unspecified),-14,.,2.5,4,6
Cc1ccccc1CN(c1ccc(C(=O)Nc2ccccc2C(=O)N2CCCC2)cc1)S(C)(=O)=O,-6,.,-0.55,-51,-2
O=C(NNC(=S)NC(=O)c1cccnc1)c1ccc(Cl)cc1,74*,.,0.18,.,.
Oc1ccc2c(c1)oc1cc(O)ccc12,35,100*,-0.58,.,.
O=C(c1nn2cccnc2c1Cl)N1CCN(c2ccccc2)CC1,0,-8,-0.6,.,.
